According to ChEMBL document CHEMBL1142170, “Mechanism of activation of beta-D-2'-deoxy-2'-fluoro-2'-c-methylcytidine and inhibition of hepatitis C virus NS5B RNA polymerase” (Antimicrob Agents Chemother, 2007):
The source made the active and inactive calls. The calls are words filed in the database; no cut-off is given here.

How the values were obtained:
Hepacivirus hominis [1] = test: Ratio of Kcat to Km for HCV NS5B RNA polymerase
Outline: (§1)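 Recombinant C-terminal 21-aa truncated HCV NS5B on minus IRES RNA template, 50 mM HEPES pH 7.5, 1 mM MgCl2, 0.75 mM MnCl2, 2 mM DTT, [α-32P]UTP, 27°C. One NTP varied, other three fixed at saturating levels. Aliquots quenched with EDTA/NaCl/citrate, product retained on Hybond N+ membrane, counted by scintillation. Rates from time-course slopes, fit for steady-state parameters.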

Hepacivirus hominis [2] = test: Activity of HCV NS5B RNA polymerase assessed as incorporation of 32P-UMP into RNA; outline: as §1
Hepacivirus hominis [3] = test: Ratio of Kcat to Km for HCV NS5B RNA polymerase S282T mutant
Outline: (§2)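 Steady-state assay with purified 21-aa C-terminally truncated HCV NS5B (S282T) on minus-IRES RNA template. Conditions: 50 mM HEPES pH 7.5, 1 mM MgCl2, 0.75 mM MnCl2, 2 mM DTT, [α-32P]UTP tracer, 27°C. One NTP varied, other three held at saturating levels. Rates came from product time courses; products were dot-blotted on Hybond N+ and counted by scintillation.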

Hepacivirus hominis [4] = test: Ratio of Ki/Km of HCV NS5B RNA polymerase S282T mutant to Ki/Km of HCV NS5B RNA polymerase
Outline: (§3)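 Purified 21-aa C-terminally truncated NS5B (S282T; wild type for comparison) on minus-IRES template, run in 50 mM HEPES pH 7.5 with 1 mM MgCl2, 0.75 mM MnCl2, 2 mM DTT and [α-32P]UTP at 27°C. Natural substrate and inhibitor were both varied against fixed remaining NTPs (UTP 10 μM, others 100 μM). Product was membrane-captured and counted. Ki was obtained by fitting a competitive inhibition equation.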

Hepacivirus hominis [5] = test: Ratio of Ki to Km for HCV NS5B RNA polymerase
Outline: (§4)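 Steady-state Ki against truncated NS5B (wild-type and S282T) on minus IRES template, 27°C, HEPES pH 7.5 with Mg2+/Mn2+/DTT and [α-32P]UTP. For ATP analog, UTP 10, GTP and CTP 100 μM, ATP and inhibitor varied. For CTP analogs, UTP 10, ATP and GTP 100 μM, CTP and inhibitor varied. Membrane-bound product counted, rates fit to competitive inhibition.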

Hepacivirus hominis [6] = test: Inhibition of HCV NS5B RNA polymerase assessed as incorporation of 32P-UMP into RNA; outline: as §4
Hepacivirus hominis [7] = test: Inhibition of HCV NS5B RNA polymerase S282T mutant assessed as incorporation of 32P-UMP into RNA; outline: as §3
[8] = system: RNA-directed RNA polymerase (Hepacivirus hominis), O39930 [S282T]; test: Ratio of Ki to Km for HCV NS5B RNA polymerase S282T mutant; outline: as §3
[9] = molecular target: T1, Uridine-cytidine kinase 1 (Homo sapiens) (UniProt Q9HA47); test: Activity of human UCK1 expressed in Huh7 cells assessed as phosphorylation up to 1 mM by coupled enzyme assay; format: cell-based; conditions: Huh-7
T1 sequence (whole entry): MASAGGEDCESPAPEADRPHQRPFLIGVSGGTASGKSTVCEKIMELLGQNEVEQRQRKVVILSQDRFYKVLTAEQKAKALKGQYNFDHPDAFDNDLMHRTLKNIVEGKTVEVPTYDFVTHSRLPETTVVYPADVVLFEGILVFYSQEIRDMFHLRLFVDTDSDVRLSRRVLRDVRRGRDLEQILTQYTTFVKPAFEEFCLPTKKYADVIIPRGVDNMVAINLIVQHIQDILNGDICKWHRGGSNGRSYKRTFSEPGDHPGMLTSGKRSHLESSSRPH
Outline: (§5)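 His-tagged human UCK-1 cloned from Huh-7 cells, assayed at 25°C by pyruvate kinase/lactate dehydrogenase coupling, NADH oxidation at 340 nm. Buffer 64 mM Tris-HCl pH 7.5, 1 mM ATP, Mg2+, phosphoenolpyruvate. Enzyme 41 nM, or 410 nM for 2′-C-methyl cytidines. Substrate concentration varied. Steady-state parameters reported as mean ± SD.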

[10] = molecular target: T1, Uridine-cytidine kinase 1 (Homo sapiens); test: Ratio of Kcat to Km for UCK1 activity expressed in Huh7 cells; format: cell-based; conditions: Huh-7; outline: as §5
[11] = molecular target: T1, Uridine-cytidine kinase 1 (Homo sapiens); test: Ratio of Kcat to Km for UCK1 activity expressed in Huh7 cells up to 1 mM; format: cell-based; conditions: Huh-7; outline: as §5
[12] = molecular target: T1, Uridine-cytidine kinase 1 (Homo sapiens); test: Activity of human UCK1 expressed in Huh7 cells assessed as phosphorylation by coupled enzyme assay; format: cell-based; conditions: Huh-7; outline: as §5
HepG2 [13] = test: Activity of human NDPK expressed in HepG2 cells assessed as phosphorylation by coupled enzyme assay; format: cell-based
Outline: (§6)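 Human NDPK cloned from HepG2 cells, 216 nM, 37°C, with 1 mM ATP in Tris-HCl pH 7.5 coupled to pyruvate kinase/lactate dehydrogenase. NADH oxidation read at 340 nm. Diphosphate substrate concentration varied, Km and kcat as mean ± SD.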

HepG2 [14] = test: Ratio of Kcat to Km for NDPK activity expressed in HepG2 cells; format: cell-based; conditions: Homo sapiens; outline: as §6
[15] = molecular target: T1, Uridine-cytidine kinase 1 (Homo sapiens); test: Ratio of Kcat to Km for UCK1 activity expressed in Huh7 cells up to 3 mM; format: cell-based; conditions: Huh-7; outline: as §5
[16] = molecular target: T1, Uridine-cytidine kinase 1 (Homo sapiens); test: Activity of human UCK1 expressed in Huh7 cells assessed as phosphorylation up to 3 mM by coupled enzyme assay; format: cell-based; conditions: Huh-7; outline: as §5
[17] = system: Nc1ncnc2c1ncn2[C@@H]1O[C@H](COP(=O)(O)OP(=O)(O)OP(=O)(O)O)[C@@H](O)[C@H]1O; test: (§7) Activity of HCV NS5B RNA polymerase S282T assessed as incorporation of 32P-UMP into RNA; conditions: Hepacivirus hominis; outline: as §2
[18] = system: Nc1nc2c(c(=O)[nH]1)NCN2[C@@H]1O[C@H](COP(=O)(O)OP(=O)(O)OP(=O)(O)O)[C@@H](O)[C@H]1O; test: as §7; conditions: Hepacivirus hominis; outline: as §2
[19] = system: O=c1ccn([C@@H]2O[C@H](COP(=O)(O)OP(=O)(O)OP(=O)(O)O)[C@@H](O)[C@H]2O)c(=O)[nH]1; test: as §7; conditions: Hepacivirus hominis; outline: as §2
[20] = system: Nc1ccn([C@@H]2O[C@H](COP(=O)(O)OP(=O)(O)OP(=O)(O)O)[C@@H](O)[C@H]2O)c(=O)n1; test: as §7; conditions: Hepacivirus hominis; outline: as §2
[21] = system: Nc1ccn([C@@H]2O[C@H](CO)[C@@H](O)C2(F)F)c(=O)n1; conditions: Homo sapiens; HepG2
[22] = system: C[C@@]1(O)[C@H](O)[C@@H](CO)O[C@H]1n1ccc(N)nc1=O; conditions: Homo sapiens; HepG2
[23] = system: Nc1ccn([C@@H]2O[C@H](CO)[C@@H](O)[C@H]2F)c(=O)n1; conditions: Homo sapiens; HepG2
[24] = system: C[C@@H]1[C@H](O)[C@@H](CO)O[C@H]1n1ccc(N)nc1=O; conditions: Homo sapiens; HepG2
[25] = system: C[C@@]1(F)[C@H](O)[C@@H](CO)O[C@H]1n1ccc(N)nc1=O; conditions: Homo sapiens; HepG2
[26] = system: Nc1ccn([C@@H]2O[C@H](CO)[C@@H](O)C2(F)F)c(=O)n1; conditions: Homo sapiens; HepG2; remark: listed apart in the source
[27] = system: C[C@@]1(O)[C@H](O)[C@@H](CO)O[C@H]1n1ccc(N)nc1=O; conditions: Homo sapiens; HepG2; remark: listed apart in the source
[28] = system: Nc1ccn([C@@H]2O[C@H](CO)[C@@H](O)[C@H]2F)c(=O)n1; conditions: Homo sapiens; HepG2; remark: listed apart in the source
[29] = system: C[C@@H]1[C@H](O)[C@@H](CO)O[C@H]1n1ccc(N)nc1=O; conditions: Homo sapiens; HepG2; remark: listed apart in the source
[30] = system: C[C@@]1(F)[C@H](O)[C@@H](CO)O[C@H]1n1ccc(N)nc1=O; conditions: Homo sapiens; HepG2; remark: listed apart in the source

Chain of Deoxycytidine kinase (Homo sapiens), P27707 (P27707 whole entry): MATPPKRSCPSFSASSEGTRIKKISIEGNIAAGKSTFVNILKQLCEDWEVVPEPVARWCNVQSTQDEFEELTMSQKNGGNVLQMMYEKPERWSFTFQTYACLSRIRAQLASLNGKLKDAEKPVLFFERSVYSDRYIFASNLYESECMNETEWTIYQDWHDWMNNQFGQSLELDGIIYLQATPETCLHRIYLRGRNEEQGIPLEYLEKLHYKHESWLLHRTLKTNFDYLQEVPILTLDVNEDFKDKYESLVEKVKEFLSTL

In the case of `Nc1ccn([C@@H]2O[C@H](COP(=O)(O)OP(=O)(O)OP(=O)(O)O)[C@@H](O)[C@H]2O)c(=O)n1`, the kcat/Km (Hepacivirus hominis [1]) is reported as 1.83 M⁻¹ s⁻¹, the Km (Hepacivirus hominis [2]) is reported as 13.7 µM and the kcat (Hepacivirus hominis [2]) is reported as 2.53e-05 s⁻¹. It also gave a kcat/Km (Hepacivirus hominis [3]) of 1.32 M⁻¹ s⁻¹.

For `C[C@@]1(O)[C@H](O)[C@@H](COP(=O)(O)OP(=O)(O)OP(=O)(O)O)O[C@H]1n1cnc2c(N)ncnc21`, the Ratio (Hepacivirus hominis [4]) was 150, the Ki/Km (Hepacivirus hominis [5]) was 0.56 and the Km (Hepacivirus hominis [6]) was 2.7 µM. It also gave a Km (Hepacivirus hominis [7]) of 0.26 µM and a Ki/Km [8] of 84.

With `Nc1ccn([C@H]2C[C@H](O)[C@@H](CO)O2)c(=O)n1` the Activity [9] was “inactive”, the Activity [10] was “inactive” and the Activity [11] was “inactive”. For the same compound, the Activity [12] was “inactive”.

In the case of `O=c1ccn([C@@H]2O[C@H](COP(=O)(O)OP(=O)(O)OP(=O)(O)O)[C@@H](O)[C@H]2O)c(=O)[nH]1`, the kcat/Km (Hepacivirus hominis [1]) is reported as 53.3 M⁻¹ s⁻¹, the Km (Hepacivirus hominis [2]) is reported as 0.4 µM and the kcat (Hepacivirus hominis [2]) is reported as 2.13e-05 s⁻¹. It also gave a kcat/Km (Hepacivirus hominis [3]) of 11.5 M⁻¹ s⁻¹.

`C[C@@]1(O)[C@H](O)[C@@H](COP(=O)(O)OP(=O)(O)OP(=O)(O)O)O[C@H]1n1ccc(N)nc1=O` gave a Ratio (Hepacivirus hominis [4]) of 12, a Ki/Km (Hepacivirus hominis [5]) of 0.12 and a Km (Hepacivirus hominis [6]) of 13.7 µM. For the same compound, the Km (Hepacivirus hominis [7]) was 2.7 µM and the Ki/Km [8] was 1.4.

For `C[C@@]1(F)[C@H](O)[C@@H](COP(=O)(O)OP(=O)(O)OP(=O)(O)O)O[C@H]1n1ccc(N)nc1=O`, the Ratio (Hepacivirus hominis [4]) was 3, the Ki/Km (Hepacivirus hominis [5]) was 0.31 and the Km (Hepacivirus hominis [6]) was 13.7 µM. For the same compound, the Km (Hepacivirus hominis [7]) was 2.7 µM and the Ki/Km [8] was 0.93.

In the case of `C[C@@]1(O)[C@H](O)[C@@H](CO)O[C@H]1n1ccc(N)nc1=O`, the Activity [10] is reported as “inactive” and the Activity [12] is reported as “inactive”.

In the case of `Nc1ccn([C@@H]2O[C@H](COP(=O)(O)OP(=O)(O)O)[C@@H](O)[C@H]2O)c(=O)n1`, the Km (HepG2 [13]) is reported as 307 µM, the kcat (HepG2 [13]) is reported as 183 s⁻¹ and the kcat/Km (HepG2 [14]) is reported as 600000 M⁻¹ s⁻¹.

In the case of `C[C@@]1(F)[C@H](O)[C@@H](CO)O[C@H]1n1ccc(N)nc1=O`, the Activity [15] is reported as “inactive”, the Activity [10] is reported as “inactive” and the Activity [12] is reported as “inactive”. The Activity [16] was “inactive”.

Work on `C[C@@]1(F)[C@H](O)[C@@H](COP(=O)(O)OP(=O)(O)O)O[C@H]1n1ccc(N)nc1=O` yielded a Km (HepG2 [13]) of 1380 µM, a kcat (HepG2 [13]) of 21 s⁻¹ and a kcat/Km (HepG2 [14]) of 15000 M⁻¹ s⁻¹.

Compound “RNA-directed RNA polymerase (Hepacivirus hominis), O39930 S282T” has a Km [17] of 0.26 µM, a kcat [17] of 0.000167 s⁻¹ and a Km [18] of 5 µM. For the same compound, the kcat [18] was 0.000198 s⁻¹, the Km [19] was 0.18 µM and the kcat [19] was 0.000125 s⁻¹. For the same compound, the Km [20] was 2.7 µM and the kcat [20] was 0.000214 s⁻¹.

In the case of `Nc1ncnc2c1ncn2[C@@H]1O[C@H](COP(=O)(O)OP(=O)(O)OP(=O)(O)O)[C@@H](O)[C@H]1O`, the kcat/Km (Hepacivirus hominis [1]) is reported as 12.3 M⁻¹ s⁻¹, the Km (Hepacivirus hominis [2]) is reported as 2.7 µM and the kcat (Hepacivirus hominis [2]) is reported as 3.33e-05 s⁻¹. For the same compound, the kcat/Km (Hepacivirus hominis [3]) was 10.7 M⁻¹ s⁻¹.

“Deoxycytidine kinase (Homo sapiens), P27707” was tested, and the kcat/Km [21] was 27000 M⁻¹ s⁻¹, the kcat/Km [22] was 12 M⁻¹ s⁻¹ and the kcat/Km [23] was 11000 M⁻¹ s⁻¹. It also gave a kcat/Km [24] of 1000 M⁻¹ s⁻¹, a kcat/Km [25] of 190 M⁻¹ s⁻¹ and a Km [26] of 1.4 µM. It also gave a kcat [26] of 0.038 s⁻¹, a Km [27] of 914 µM and a kcat [27] of 0.011 s⁻¹. It also gave a Km [28] of 4.7 µM, a kcat [28] of 0.05 s⁻¹ and a Km [29] of 46.2 µM. For the same compound, the kcat [29] was 0.048 s⁻¹, the Km [30] was 81.2 µM and the kcat [30] was 0.016 s⁻¹.
